Results taken from paper PMC2645950 (Journal of medicinal chemistry, 2008).
Changes are numbered by the printed parent chain.

Assays:
[1] = Stability in aqueous solution; type: physicochemical; details: for rearrangement to N^6-substituted 2-aminoadenine in heated water: heating
[2] = target: T1, S159A mutant alkyltransferase (Homo sapiens, UniProt P16455, S159A); assay: Inactivation of purified S159A mutant alkyltransferase in vitro; type: biochemical; details: 30 min at 37°C
T1 sequence (P16455 1-207 S159A): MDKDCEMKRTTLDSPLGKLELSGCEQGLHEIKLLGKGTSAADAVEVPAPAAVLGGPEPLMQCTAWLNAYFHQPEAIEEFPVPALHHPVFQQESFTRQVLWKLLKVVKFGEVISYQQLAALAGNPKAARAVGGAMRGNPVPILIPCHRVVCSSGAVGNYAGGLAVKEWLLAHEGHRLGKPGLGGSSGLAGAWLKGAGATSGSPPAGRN

[3] = target: T2, human alkyltransferase (wild type) (Homo sapiens, UniProt P16455); assay: Inactivation of purified recombinant human alkyltransferase in vitro; type: biochemical; details: for less effective than BG: ortho-substituted BG derivatives
T2 sequence (P16455 1-207): T1 sequence (P16455 1-207 S159A) with A159S

[4] = tested on: HT29 cells; assay: Sensitization of HT29 cells to killing by BCNU; type: cell-based, human; details: 2 h exposure prior to 40 μM BCNU; colony forming assay
In short: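 HT29 cells in RPMI 1640 with 10% FBS. 24 h after plating, cells get test compound at varied concentrations for 2 h, then 40 μM BCNU for 2 h. Medium is then replaced with inhibitor-containing, BCNU-free medium for 16–18 h. Cells are replated at 250–1000 per 25 cm2 flask and grown 8 days. Colonies are saline-washed, stained with 0.5% crystal violet in ethanol, and counted.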

[5] = Solubility; type: physicochemical; details: at physiological pH
[6] = tested on: alkyltransferase; details: BG free base; cited from earlier work
[7] = target: T2, human alkyltransferase (wild type); details: cited from earlier work

## NCc1ccc(COc2nc(N)nc3nc[nH]c23)cc1 [Compound 1, O^6-[4-(Aminomethyl)benzyl]guanine]
[1]
  rearrangement to N^6-substituted 2-aminoadenine in heated water: not observed
[2]; ED50 + DNA, + DNA
  IC50: 28 nM
[2]; ED50 No DNA, no DNA
  IC50: 160 nM

## Cc1ccccc1COc1nc(N)nc2nc[nH]c12 [Compound 6, O^6-[2-(Methyl)benzyl]guanine]
[3]
  less effective than BG: > 200 fold

## NCc1cccc(COc2nc(N)nc3nc[nH]c23)c1 [Compound 2, O^6-[3-(Aminomethyl)benzyl]guanine]
[1]
  rearrangement to N^6-substituted 2-aminoadenine in heated water: not observed
[4]
  sensitizing HT29 cells to BCNU: much more effective than compound 1
[5]
  solubility relative to BG: approx. 1000 times

## Nc1nc(NCc2ccccc2CO)c2[nH]cnc2n1 [Compound 7, N^6-[2-(Hydroxymethyl)benzyl]-2-aminoadenine]
[3]; read-out: inhibition of alkyltransferase
  inhibition at 1000 µM: < 10%

## Nc1nc(OCc2ccccc2)c2nc[nH]c2n1 [BG, O^6-Benzylguanine]
[6]
  rate constant for the reaction: ~600 M⁻¹ s⁻¹
[7]
  enhancement of inactivation of alkyltransferase by the presence of DNA: 3–4 fold

## NCc1ccccc1COc1nc(N)nc2nc[nH]c12 [Compound 3, O^6-[2-(Aminomethyl)benzyl]guanine]
[1]; aqueous solution, 37°C (0.1 M sodium phosphate buffer pH 7.4, followed by UV, first order kinetics)
  half life of rearrangement of 3 to 7: 51 h
[3]
  less effective than BG: > 200 fold
